Test results taken from ChEMBL document CHEMBL4616681, “Discovery of 3-Pyridyl Isoindolin-1-one Derivatives as Potent, Selective, and Orally Active Aldosterone Synthase (CYP11B2) Inhibitors” (J Med Chem, 2020).
Values after ≈ are worked out from the molar mass of the structure shown.

Columns and labels:
[1] = molecular target: T1, Cytochrome P450 11B2, mitochondrial (Homo sapiens, UniProt P19099); experiment: Inhibition of human CYP11B2 expressed in human renal leiomyoblastoma cells harboring FDXR/FDX using 1-deoxycorticosterone as substrate by HTRF assay; assay type: cell-based
T1 sequence (P19099 whole entry): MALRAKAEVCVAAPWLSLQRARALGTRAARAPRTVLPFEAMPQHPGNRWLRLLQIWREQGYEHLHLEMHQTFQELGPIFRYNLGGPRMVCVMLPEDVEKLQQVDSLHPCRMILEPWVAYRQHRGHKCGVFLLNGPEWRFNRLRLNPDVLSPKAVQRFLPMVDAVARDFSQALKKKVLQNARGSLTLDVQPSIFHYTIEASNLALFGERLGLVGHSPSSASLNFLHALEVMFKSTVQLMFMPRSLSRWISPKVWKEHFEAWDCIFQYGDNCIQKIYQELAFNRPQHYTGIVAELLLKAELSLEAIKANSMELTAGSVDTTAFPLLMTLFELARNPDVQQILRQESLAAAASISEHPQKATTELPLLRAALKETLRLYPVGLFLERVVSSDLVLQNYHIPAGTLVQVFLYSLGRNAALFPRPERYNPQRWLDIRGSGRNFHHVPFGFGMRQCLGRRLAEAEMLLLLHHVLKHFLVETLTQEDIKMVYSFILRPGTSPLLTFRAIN
In short: (§1)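 Cells with endogenous FDXR/FDX and no detectable CYP11B activity, stably transfected (CMV promoter, neomycin selection, G-418 400 µg/mL) with CYP11B1 or CYP11B2 of the named species. Assayed in DMEM/F12 with 2.5% charcoal-treated FCS. Substrate 1 µM 11-deoxycorticosterone (B2) or 11-deoxycortisol (B1), 16 hr. Aldosterone or cortisol in supernatant measured by HTRF. IC50 from 4-parameter MMF fit; selectivity factor is the B1/B2 IC50 ratio.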

[2] = Selectivity ratio of IC50 for human CYP11B1 expressed in human renal leiomyoblastoma cells harboring FDXR/FDX to IC50 for human CYP11B2 expressed in human renal leiomyoblastoma cells harboring FDXR/FDX; assay type: cell-based; in short: as §1
[3] = Permeability of the compound measured at 18 hrs by PAMPA; assay type: ADME; details: read-out: permeability
In short: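 PAMPA sandwich format. Donor: compound diluted to 150 μM (DMSO <2%) in 0.05 M MOPSO pH 6.5 with 0.5% glycocholic acid. Acceptor: 0.05 M MOPSO pH 6.5. Membrane of 10% egg lecithin with 0.5% cholesterol in dodecane. Donor measured at start; acceptor and donor measured at ~18 hr.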

[4] = Solubility of the compound in phosphate buffer at pH 6.5 shaken for 2 hrs followed by overnight incubation; assay type: physicochemical
In short: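 Lyophilisation solubility assay run in duplicate from 10 mM DMSO stock. DMSO evaporated and residue redissolved in 0.05 M phosphate, pH 6.5. Stirred 1 hr, shaken 2 hr, left overnight, then filtered. Filtrate and a 1/10 dilution analysed by HPLC-UV against a four-point calibration.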

[5] = Inhibition of cynomolgus monkey CYP11B2 expressed in human G401 cells using 1-deoxycorticosterone as substrate by HTRF assay; assay type: cell-based, Macaca fascicularis; details: g-401; in short: as §1
[6] = Selectivity ratio of IC50 for cynomolgus monkey CYP11B1 expressed in human G401 cells to IC50 for cynomolgus monkey CYP11B2 expressed in human G401 cells; assay type: cell-based; in short: as §1
[7] = Plasma clearance in Wister-Han rat at 1 mg/kg, iv administered as single dose by LC/MS-MS analysis; assay type: ADME, organism-based; details: Wistar-Han
In short: (§2)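 Male Wistar-Han rats, single dose. IV 1 mg/kg, compound at 0.5 mg/mL in NMP:saline 30/70 (v/v). Oral 3 mg/kg, 0.25 mg/mL in 2% Klucel with 0.1% Polysorbate 80. Three rats per time point. Heparinized blood taken at eight (iv) or seven (po) time points, plasma stored at -20 °C. Plasma levels by LC/MS-MS. Non-compartmental analysis.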

[8] = AUC (0 to infinity) in Wister-Han rat at 3 mg/kg, po administered as single dose by LC/MS-MS analysis; assay type: ADME, organism-based; design: dose 3 mg/kg, route oral, time infinity; details: Wistar-Han, in vivo; in short: as §2
[9] = Oral bioavailability in Wister-Han rat at 3 mg/kg administered as single dose by LC/MS-MS analysis; assay type: ADME, organism-based; details: Wistar-Han, in vivo; in short: as §2
[10] = molecular target: T2, Cytochrome P450 11B1, mitochondrial (Homo sapiens, UniProt P15538); experiment: Inhibition of human CYP11B1 expressed in human renal leiomyoblastoma cells harboring FDXR/FDX using 1-deoxycortisol as substrate by HTRF assay; assay type: ADME, cell-based; in short: as §1
T2 sequence (P15538 whole entry): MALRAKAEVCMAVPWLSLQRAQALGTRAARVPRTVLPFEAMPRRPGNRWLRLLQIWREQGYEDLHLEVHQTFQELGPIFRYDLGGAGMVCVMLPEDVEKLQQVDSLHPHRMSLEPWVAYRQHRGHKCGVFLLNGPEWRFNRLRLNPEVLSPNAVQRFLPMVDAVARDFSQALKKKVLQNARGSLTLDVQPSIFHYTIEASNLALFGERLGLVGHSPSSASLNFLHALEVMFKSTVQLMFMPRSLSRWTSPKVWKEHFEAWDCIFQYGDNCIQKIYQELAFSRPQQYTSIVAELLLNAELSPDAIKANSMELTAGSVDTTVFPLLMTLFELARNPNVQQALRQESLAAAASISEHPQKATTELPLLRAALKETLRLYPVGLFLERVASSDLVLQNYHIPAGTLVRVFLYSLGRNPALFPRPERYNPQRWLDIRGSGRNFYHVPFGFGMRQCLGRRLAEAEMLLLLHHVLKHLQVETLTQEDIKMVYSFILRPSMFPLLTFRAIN

Cytochrome P450 3A4 = Cytochrome P450 3A4 (Homo sapiens, UniProt P08684); experiment: Inhibition of CYP3A4 (unknown origin); assay type: ADME
Sequence of Cytochrome P450 3A4 (P08684 whole entry): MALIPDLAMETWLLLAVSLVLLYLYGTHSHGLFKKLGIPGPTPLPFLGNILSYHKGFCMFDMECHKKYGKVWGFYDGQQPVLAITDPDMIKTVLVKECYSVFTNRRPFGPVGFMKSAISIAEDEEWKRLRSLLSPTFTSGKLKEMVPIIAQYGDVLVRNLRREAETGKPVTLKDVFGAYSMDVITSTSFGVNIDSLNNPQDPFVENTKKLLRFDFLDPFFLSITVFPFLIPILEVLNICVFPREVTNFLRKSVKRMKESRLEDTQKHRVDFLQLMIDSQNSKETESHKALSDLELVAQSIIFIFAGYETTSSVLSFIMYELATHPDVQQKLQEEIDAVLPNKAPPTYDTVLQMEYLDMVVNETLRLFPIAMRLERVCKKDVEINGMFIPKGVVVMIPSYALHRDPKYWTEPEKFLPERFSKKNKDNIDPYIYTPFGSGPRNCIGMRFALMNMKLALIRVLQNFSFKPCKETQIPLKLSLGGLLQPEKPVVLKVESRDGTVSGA

Cytochrome P450 2D6 = Cytochrome P450 2D6 (Homo sapiens, UniProt P10635); experiment: Inhibition of CYP2D6 (unknown origin); assay type: ADME
Sequence of Cytochrome P450 2D6 (P10635 whole entry): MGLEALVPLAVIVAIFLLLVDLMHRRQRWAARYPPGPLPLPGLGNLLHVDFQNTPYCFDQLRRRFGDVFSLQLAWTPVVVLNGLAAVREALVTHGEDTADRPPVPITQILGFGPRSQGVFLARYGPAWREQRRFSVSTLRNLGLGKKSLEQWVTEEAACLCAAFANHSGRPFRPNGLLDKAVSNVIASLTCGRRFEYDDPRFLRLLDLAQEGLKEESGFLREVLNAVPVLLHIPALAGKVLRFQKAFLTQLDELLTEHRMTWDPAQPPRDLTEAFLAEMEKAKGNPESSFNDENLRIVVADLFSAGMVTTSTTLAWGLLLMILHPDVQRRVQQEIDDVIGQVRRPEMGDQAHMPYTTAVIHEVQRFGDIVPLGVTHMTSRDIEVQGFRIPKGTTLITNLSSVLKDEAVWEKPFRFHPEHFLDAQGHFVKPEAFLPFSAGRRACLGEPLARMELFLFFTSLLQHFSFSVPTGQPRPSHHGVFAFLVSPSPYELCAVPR

Cytochrome P450 2C9 = Cytochrome P450 2C9 (Homo sapiens, UniProt P11712); experiment: Inhibition of CYP2C9 (unknown origin); assay type: ADME
Sequence of Cytochrome P450 2C9 (P11712 whole entry): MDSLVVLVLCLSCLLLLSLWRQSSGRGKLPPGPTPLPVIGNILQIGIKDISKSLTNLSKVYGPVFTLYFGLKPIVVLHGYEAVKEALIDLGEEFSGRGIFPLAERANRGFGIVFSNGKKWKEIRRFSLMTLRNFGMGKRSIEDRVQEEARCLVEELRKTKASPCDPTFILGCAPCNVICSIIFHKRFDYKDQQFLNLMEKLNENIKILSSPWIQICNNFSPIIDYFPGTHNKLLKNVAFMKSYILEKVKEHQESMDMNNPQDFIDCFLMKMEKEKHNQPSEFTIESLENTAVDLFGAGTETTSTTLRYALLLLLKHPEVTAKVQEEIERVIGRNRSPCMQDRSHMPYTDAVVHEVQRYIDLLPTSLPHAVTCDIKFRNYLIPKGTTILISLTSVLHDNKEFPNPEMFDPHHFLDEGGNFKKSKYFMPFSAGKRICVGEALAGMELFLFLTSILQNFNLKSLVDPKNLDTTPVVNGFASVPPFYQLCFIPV

[11] = Intrinsic clearance in rat liver microsomes preincubated for 10 mins followed by NADPH regenerating system addition and measured up to 30 mins by LC/MS-MS analysis; assay type: ADME, Microsome
In short: (§3)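 Liver microsomes at 0.5 mg protein/mL in 100 mM potassium phosphate, pH 7.4. Compound preincubated 10 min at 37 °C. Intrinsic clearance scaled using the well-stirred liver model.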

[12] = Intrinsic clearance in human liver microsomes preincubated for 10 mins followed by NADPH regenerating system addition and measured up to 30 mins by LC/MS-MS analysis; assay type: ADME, Microsome; details: read-out: CLH; in short: as §3
[13] = Intrinsic clearance in mouse liver microsomes preincubated for 10 mins followed by NADPH regenerating system addition and measured up to 30 mins by LC/MS-MS analysis; assay type: ADME, Microsome; in short: as §3
[14] = Octanol-water distribution coefficient, log D of the compound by carrier-mediated distribution system; assay type: physicochemical
[15] = Protein binding in rat plasma assessed as unbound fraction at 1 uM by micro-equilibrium dialysis based LC-MS/MS analysis; assay type: ADME, cell-free
In short: (§4)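 Equilibrium dialysis of pooled rat or cynomolgus plasma against Soerensen buffer pH 7.4, 12–14 kDa cut-off membrane. Compounds tested in cassettes of 2–5 at 1 μM initial total concentration, with diazepam as control. Dialysis 5 hr at 37 °C under 5% CO₂. Unbound percentage by LC/MS-MS.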

[16] = Protein binding in cynomolgus monkey plasma assessed as unbound fraction at 1 uM by micro-equilibrium dialysis based LC-MS/MS analysis; assay type: ADME, cell-free, Macaca fascicularis; in short: as §4
[17] = Intrinsic clearance in rat hepatocytes; assay type: ADME, cell-based, Hepatocyte; details: read-out: CLH
[18] = Intrinsic clearance in cynomolgus monkey hepatocytes; assay type: ADME, cell-based, Macaca fascicularis, Hepatocyte; details: read-out: CLH
[19] = Plasma clearance in iv dosed cynomolgus monkey; assay type: ADME, organism-based, Macaca fascicularis
[20] = Dose normalized AUC in cynomolgus monkey; assay type: ADME, Macaca fascicularis; details: in vivo
[21] = Dose normalized AUC in Wister-Han rat at 1 mg/kg, iv or 3 mg/kg, po administered as single dose by LC/MS-MS analysis; assay type: ADME, organism-based; details: in vivo; in short: as §2
[22] = Oral bioavailability in cynomolgus monkey; assay type: ADME, organism-based, Macaca fascicularis; details: in vivo

Structure (SMILES) | IC50 [1] | Ratio IC50 [2] | Papp at 18 h [3] | solubility at 2 h [4] | IC50 [5] | Ratio IC50 [6] | clearance [7] | AUC(0-inf) [8] | bioavailability [9] | IC50 [10] | predicted hepatic clearance (CLH) [11] | further results
CC1(C)c2cc(Cl)ccc2C(=O)N1c1cncc(OC2CN(C(=O)c3ncccc3Cl)C2)c1 | 5 nM | 174 | 3.32 ×10⁻⁶ cm/s | 20 µg/mL (≈ 41.4 µM) | 0.5 nM | 1120 | 3.1 mL/min/kg | 10800 ng·h/mL | 58% |  |  | 
CC1Cc2cc(Cl)ccc2C(=O)N1c1cccnc1 (stereo not drawn) | 761 nM | > 13 |  |  |  |  |  |  |  | > 10000 nM |  | IC50 (Cytochrome P450 3A4): > 50000 nM; IC50 (Cytochrome P450 2D6): > 50000 nM; IC50 (Cytochrome P450 2C9): > 50000 nM
CC(=O)N1CCN(c2cncc(N3C(=O)c4ccc(Cl)cc4C3(C)C)c2)CC1 | 9 nM | 80 |  |  | 3 nM | 236 |  |  |  |  | 17.7 mL/min/kg | 
CC1CN(c2cccnc2)C(=O)c2ccc(Cl)cc21 (stereo not drawn) | 164 nM | 16 |  |  |  |  |  |  |  | 2590 nM |  | predicted hepatic clearance [12]: 6.6 mL/min/kg; predicted hepatic clearance (CLH) [13]: 45 mL/min/kg; IC50 (Cytochrome P450 3A4): > 50000 nM; IC50 (Cytochrome P450 2D6): > 50000 nM; IC50 (Cytochrome P450 2C9): > 50000 nM
CC1(C)c2cc(Cl)ccc2C(=O)N1c1cncc(N2CCN(S(C)(=O)=O)CC2)c1 | 2 nM | 146 | 6.03 ×10⁻⁶ cm/s | 91 µg/mL (≈ 209 µM) | 0.2 nM | 170 | 16.6 mL/min/kg | 1640 ng·h/mL | 54% |  | 16.8 mL/min/kg | 
O=C1c2ccc(Cl)cc2CCN1c1cccnc1 | 61 nM | 82 |  |  |  |  |  |  |  | 5000 nM |  | predicted hepatic clearance [12]: < 3.5 mL/min/kg; predicted hepatic clearance (CLH) [13]: < 20.2 mL/min/kg; logD [14]: 2.25
Cn1cc(C(=O)N2CC3(C2)CN(c2cncc(N4C(=O)c5ccc(Cl)cc5C4(C)C)c2)C3)cn1 | 2 nM | 5680 | 3.63 ×10⁻⁶ cm/s | 44 µg/mL (≈ 92.2 µM) |  |  | 6.4 mL/min/kg | 5660 ng·h/mL | 69% |  | 6.4 mL/min/kg | fraction unbound at 1 µM [15]: 0.066; fraction unbound at 1 µM [16]: 0.036; CLint scaled [17]: < 4.4 mL/min/kg; CLint scaled [18]: < 3 mL/min/kg; clearance [19]: 2.1 mL/min/kg; AUC/dose [20]: 3111 kg·ng·h/mL/mg; AUC/dose [21]: 1889 kg·ng·h/mL/mg; bioavailability [22]: 37%
Cn1cc(C(=O)N2CC(Oc3cncc(N4C(=O)c5ccc(Cl)cc5C4(C)C)c3)C2)cn1 | 0.5 nM | 4160 | 3.45 ×10⁻⁶ cm/s | 310 µg/mL (≈ 686 µM) |  |  | 3.8 mL/min/kg | 7880 ng·h/mL | 60% |  | 6.4 mL/min/kg | 
